The source of these data is ChEMBL document CHEMBL1141285, “Antimicrobial compounds from the Australian desert plant Eremophila neglecta” (2007).

≈ marks a conversion by molar mass, not a printed value. Calls of active or inactive are those of the source. No cut-off for these calls is given here.

Broadly, the MIC is the lowest concentration found to suppress growth. What is called MBC is the lowest tested concentration that kills the bacteria rather than only halting them.

The subject of assay [1] is Staphylococcus aureus. Put plainly: Antimicrobial activity against Staphylococcus aureus ATCC 29213 by broth microdilution method. A general note: Broth dilution looks for growth in wells or tubes with falling amounts of substance.
Assay [2] relates to Staphylococcus aureus. Put plainly: Antimicrobial activity against Staphylococcus aureus ATCC 25923 by broth microdilution method. In kind it is functional. Put shortly:
(§1)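 Broth microdilution in cation-adjusted MH II broth with 2% DMSO in the 2-fold serial dilutions (final 1% v/v), done in duplicate. Bacteria grown on 5% sheep blood agar at 37 °C. Final inoculum 5 × 10^5 CFU/mL. Plates shaken 10 min, then incubated overnight at 37 °C. MIC is the lowest concentration with no growth in both duplicate wells.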

Another assay has as its system Streptococcus pyogenes. Put plainly: Antimicrobial activity against Streptococcus pyogenes ATCC 10389 by broth microdilution method. In kind it is functional. Put shortly: (§2)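 Broth microdilution in brain heart infusion broth with 2% DMSO in the 2-fold serial dilutions (final 1% v/v), done in duplicate. Final inoculum 5 × 10^5 CFU/mL. Plates shaken 10 min, then incubated overnight at 37 °C with 5% CO2. MIC is the lowest concentration with no growth in both duplicate wells.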

A further assay has as its system Salmonella typhimurium. Put plainly: Antimicrobial activity against Salmonella Typhimurium ATCC 13311 at 621.5 uM by broth microdilution method. In kind it is functional, organism-based. Conditions: Salmonella enterica subsp. enterica serovar Typhimurium.
Assay [3] relates to Staphylococcus aureus. Put plainly: Antimicrobial activity against Staphylococcus aureus ATCC 29213 by broth microdilution method. In kind it is functional. The method, boiled down:
as §1

In a further assay the test system is Streptococcus pneumoniae. Put plainly: Antimicrobial activity against Streptococcus pneumoniae ATCC 49619 by broth microdilution method. In kind it is functional. Put shortly:
as §2

In a further assay the test system is Pseudomonas aeruginosa. Put plainly: Antimicrobial activity against Pseudomonas aeruginosa ATCC 27853 at 621.5 uM by broth microdilution method. In kind it is functional, organism-based.
Another assay has as its system Escherichia coli. Put plainly: Antimicrobial activity against Escherichia coli ATCC 25922 at 621.5 uM by broth microdilution method. In kind it is functional, organism-based.
Assay [4] deals with Staphylococcus aureus. Put plainly: Antimicrobial activity against Staphylococcus aureus ATCC 29213 at 621.5 uM by broth microdilution method. In kind it is functional, organism-based.

`CN[C@H](CC(C)C)C(=O)N[C@H]1C(=O)N[C@@H](CC(N)=O)C(=O)N[C@H]2C(=O)N[C@H]3C(=O)N[C@H](C(=O)N[C@H](C(=O)O)c4cc(O)cc(O)c4-c4cc3ccc4O)[C@H](O)c3ccc(c(Cl)c3)Oc3cc2cc(c3O[C@@H]2O[C@H](CO)[C@@H](O)[C@H](O)[C@H]2O[C@H]2C[C@](C)(N)[C@H](O)[C@H](C)O2)Oc2ccc(cc2Cl)[C@H]1O` [VANCOMYCIN]: in the assay on Staphylococcus aureus [1], the minimum inhibitory concentration (MIC) amounted to 0.7 µM (≈ 1.01 µg/mL).
`CC(C)=CCC[C@H](C)[C@@H]1CC[C@@H](C)c2c(O)cc(CO)cc21`: the MBC in the assay on Staphylococcus aureus [2] came to 25.8 µM (≈ 7.8 µg/mL); in the assay with Streptococcus pyogenes it was 12.9 µM (≈ 3.9 µg/mL); against Staphylococcus aureus [3], 25.8 µM (≈ 7.8 µg/mL); against Streptococcus pneumoniae, 12.9 µM (≈ 3.9 µg/mL). The MIC against Staphylococcus aureus [2] came out at 25.8 µM (≈ 7.8 µg/mL); in the assay on Streptococcus pyogenes, 12.9 µM (≈ 3.9 µg/mL); with Staphylococcus aureus [3], 25.8 µM (≈ 7.8 µg/mL); in the assay with Streptococcus pneumoniae, 12.9 µM (≈ 3.9 µg/mL). The outcome in the assay on Salmonella typhimurium, with Pseudomonas aeruginosa and with Escherichia coli was inactive.
Take `CC(C)=CCC[C@H](C)[C@@H]1CC[C@@H](C)c2c(O)cc(C(=O)O)cc21`: the minimum bactericidal concentration (MBC) was determined as 99 µM (≈ 31.3 µg/mL) in the assay on Staphylococcus aureus [2], 99 µM (≈ 31.3 µg/mL) in the assay on Streptococcus pyogenes, 49.3 µM (≈ 15.6 µg/mL) in the assay on Staphylococcus aureus [3] and 49.3 µM (≈ 15.6 µg/mL) with Streptococcus pneumoniae. The MIC in the assay on Staphylococcus aureus [2] is 49.3 µM (≈ 15.6 µg/mL); in the assay on Streptococcus pyogenes, 24.7 µM (≈ 7.82 µg/mL); against Staphylococcus aureus [3], 49.3 µM (≈ 15.6 µg/mL); with Streptococcus pneumoniae, 24.7 µM (≈ 7.82 µg/mL). The outcome in the assay with Salmonella typhimurium, in the assay with Pseudomonas aeruginosa and with Escherichia coli was inactive.
Take `CC(C)=CCCC1=COC2=C(C)C(=O)C(=O)c3c(C)ccc1c32`: the MBC with Staphylococcus aureus [2] was found to be 50.6 µM (≈ 15.6 µg/mL); against Streptococcus pyogenes, 203 µM (≈ 62.6 µg/mL); against Staphylococcus aureus [3] it was 203 µM (≈ 62.6 µg/mL); against Streptococcus pneumoniae, 12.7 µM (≈ 3.92 µg/mL). For the same compound, the MIC in the assay with Staphylococcus aureus [2] stood at 25.3 µM (≈ 7.8 µg/mL); with Streptococcus pyogenes, 102 µM (≈ 31.3 µg/mL); against Staphylococcus aureus [3], 25.3 µM (≈ 7.8 µg/mL); against Streptococcus pneumoniae, 6.5 µM (≈ 2 µg/mL). In addition, the outcome in the assay with Salmonella typhimurium, in the assay with Pseudomonas aeruginosa and in the assay with Escherichia coli was inactive.
The compound GENTAMICIN had a minimal inhibitory concentration (MIC) with Staphylococcus aureus [3] of 1 µM.
Turning to `CC(=O)OCc1cc(O)c2c(c1)[C@H]([C@@H](C)CCC=C(C)C)C[C@H](OC(C)=O)[C@H]2C`, the outcome in the assay on Staphylococcus aureus [4] was inactive.
